FGF22 binding = binders of human FGF22 protein, primary screen, FGF22 synaptogenesis inhibitor project, biophysical, thermal shift, single point; actives 1.5% (n = 340,000); activity (Tm shift, normalised), % at 9.99 µM; Fibroblast growth factor 22 (Homo sapiens), Q9HCT0; AID 651658, 2012; recombinant FGF22 thermal shift, SYPRO orange fluorescence; percent of sucrose octasulfate shift, DMSO zero;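 active = mean Tm shift, scaled 0 neutral to 100 positive control, at about 1.3% or above, every replicate too, limit read from the data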
Target sequence (Q9HCT0 whole entry, looked up): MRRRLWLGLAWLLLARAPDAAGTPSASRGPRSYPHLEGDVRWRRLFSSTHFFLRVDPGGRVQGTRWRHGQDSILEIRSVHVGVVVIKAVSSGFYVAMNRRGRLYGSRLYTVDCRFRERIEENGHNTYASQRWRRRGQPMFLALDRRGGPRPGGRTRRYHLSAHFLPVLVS
S100A4 MyoIIA = inhibitors of S100A4-myosin IIA peptide binding, primary screen, biochemical, fluorescence polarization, TAMRA-MyoIIA peptide | Protein S100-A4 (Homo sapiens), P26447 | actives 0.14% (n = 360,000) | inhibition, % at 10.7 µM | AID 652163, 2013;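 active = mean inhibition of at least 70% across replicates, with every replicate also reaching that level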
Target sequence (P26447 whole entry, looked up): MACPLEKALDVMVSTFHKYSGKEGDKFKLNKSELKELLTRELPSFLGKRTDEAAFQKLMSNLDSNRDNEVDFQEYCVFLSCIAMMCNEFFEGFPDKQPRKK
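Material: S100A4 monomer protein / Buffer or medium: 50 mM HEPES pH 7.2, 10 mM CaCl2, 100 mM KCl / Times: 5 min incubation before reading / Benchmarks: neutral control DMSO, positive control TFP / Reagent: labelled myosin peptide probe, 5 nM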
dFosB act = activators of delta FosB homodimer, primary screen, biochemical, fluorescence polarization, TAMRA-CDK5 oligo, single point; purified delta FosB; percent of positive-control signal above neutral wells; activation, % at 25 µM; actives 0.99% (n = 340,000); AID 493131, 2011; Protein FosB (Mus musculus), P13346;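 active = mean activation above about 17%, with every replicate also reaching it, limit read from the data, passing the limit was not always enough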
Target sequence (P13346 whole entry, looked up): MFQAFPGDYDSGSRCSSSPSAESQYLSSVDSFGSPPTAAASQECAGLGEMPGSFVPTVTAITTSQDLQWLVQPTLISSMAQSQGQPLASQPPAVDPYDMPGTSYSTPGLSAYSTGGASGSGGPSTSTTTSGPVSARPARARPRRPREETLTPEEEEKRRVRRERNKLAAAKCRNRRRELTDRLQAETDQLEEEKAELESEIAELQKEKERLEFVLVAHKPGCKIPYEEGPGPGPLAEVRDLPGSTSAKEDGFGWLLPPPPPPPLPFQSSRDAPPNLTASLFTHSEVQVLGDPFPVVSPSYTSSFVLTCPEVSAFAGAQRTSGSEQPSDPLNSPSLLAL
CFTR F508del cor = F508del CFTR correction, initial screen, CFBE line, single point; CFBE cells, YFP halide quenching; stimulated with forskolin plus potentiator P3; % fluorescence drop versus neutral controls; activity (quench increase), % at 7.58 µM; actives 0.36% (n = 350,000); AID 720511, 2013;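 active = mean added fluorescence quench of at least 8% versus neutral control, with both replicates also reaching 8%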;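 also: cells transiently co-express mutant CFTR-F508del with the halide-sensitive YFP; corrector assay measuring rescue of mutant channel to the surface after 24 h compound exposure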
An asterisk follows results filed as active; . = not tested or not shown. Shown are actives, neighbours in structure and some others; about 2.2% of the full set was active somewhere.

SMILES | FGF22 binding | S100A4 MyoIIA | dFosB act | CFTR F508del cor
COc1ccc2[nH]c(CN3CCN(CC(C)C)C(CCO)C3)c(C)c2c1 (configuration not stated) | 43* | -11 | -14 | 2
Cc1cc(N/N=C/c2ccc(Cl)cc2)nc(NCc2ccccc2)n1 | 1.6* | -11 | 53* | -1
COc1ccc(OC)c(-c2nnc3n2N=C(c2ccc(OC)c(OC4CCCC4)c2)CS3)c1 | 0 | -26 | 10 | 4
CCCN1C[C@H](C)[C@H](OC)CN(C)C(=O)c2cc(NC(=O)NC3CCCCC3)ccc2OC[C@@H]1C | 0 | 116* | . | -1
COC(=O)[C@]1(C)N[C@H](CN(C)C(=O)c2ccc(C(C)(C)C)cc2)[C@@H]2C(=O)N(Cc3ccccc3)C(=O)[C@@H]21 | 43* | -11 | -14 | -1
Cc1cccc(NC(=O)c2cc(-c3ccc(C)c(C)c3O)n[nH]2)c1 | 0 | 4 | 33* | 1
CCN(CC)c1ccc(/C=N/Nc2nc3ccccc3[nH]2)cc1 | . | . | 39* | .
C=CCc1cc(/C=C2/NC(=O)NC2=O)cc(OCC)c1O | 43* | 4 | -9 | 0
O=[N+]([O-])c1ccc(Nc2nc(N/N=C\c3ccc4c(c3)OCO4)nc(N3CCCCC3)n2)cc1 | . | . | 63* | .
C[C@H]1CN([C@@H](C)CO)S(=O)(=O)c2ccc(C#CCN(C)C)cc2O[C@H]1CN(C)CC1CC1 | 0 | 52 | . | 1
CC(=O)Nc1nc2nc(-c3ccccc3)cc(-c3ccccc3)n2n1 | . | . | -8 | .
COc1cc(CNCCN2CCOCC2)ccc1OCC(=O)NC(C)(C)C | 43* | 4 | -10 | -4
C[C@H](CO)N1C[C@H](C)[C@@H](CN(C)CC2CC2)Oc2ccc(NC(=O)Cn3cnnn3)cc2CC1=O | 0 | 8 | . | -1
COC(C(=O)N/N=C(\C)c1ccc(C)cc1)c1ccccc1 (configuration not stated) | 0 | -4 | -6 | 1
Cc1noc(C)c1S(=O)(=O)Nc1cccc2c1O[C@H](CN(C)C(=O)Nc1ccccc1)[C@H](C)CN([C@H](C)CO)C2=O | -1 | -33 | . | 4
O=C(c1ccc(N2C(=O)CCC2=O)cc1)N1CCCSC1=Nc1ccccc1 | 0 | 84* | . | 2
CC(=O)Nc1cccn(Cc2c(Cl)cccc2Cl)c1=O | 43* | -4 | -1 | -1
Cc1ccc(CN2CCN(Cc3cccc(OCCO)c3)CC2CCO)o1 (configuration not stated) | 44* | 1 | -6 | -1
Cc1ccc(S(=O)(=O)N[C@@H]2CC[C@@H](CC(=O)NCc3ccccc3F)O[C@H]2CO)cc1 | 0 | -52 | . | 2
Cc1ccc(NC(=O)COC(=O)Cc2c[nH]c3ccccc23)cc1C | 0 | 1 | -6 | 1
Cc1ccc(NC(=O)Cn2c(O)c(N=NC(=O)c3ccncc3)c3ccccc32)cc1 | . | . | -6 | .
Cc1noc(C)c1S(=O)(=O)N(C)C[C@@H]1OCCCC[C@@H](C)Oc2ccc(NC(=O)Cc3ccccc3)cc2C(=O)N([C@@H](C)CO)C[C@@H]1C | 0 | 4 | . | -1
COCCN(C[C@H]1[C@H](c2ccccc2)[C@H](CO)N1C(C)=O)C(=O)c1cccnc1 | 0 | 1 | . | 0
C[C@@H]1CN([C@H](C)CO)C(=O)Cc2cc(NS(=O)(=O)c3ccc(F)cc3)ccc2O[C@@H]1CN(C)C(=O)Nc1ccccc1 | 0 | -2 | . | -2
C[C@H](CO)N1C[C@H](C)[C@H](CN(C)Cc2ccc(Cl)c(Cl)c2)OCCCC[C@H](C)Oc2ccc(NC(=O)Nc3ccc(C(F)(F)F)cc3)cc2C1=O | 0 | 6 | . | 3
SMILES | FGF22 binding | S100A4 MyoIIA | dFosB act | CFTR F508del cor
COCC(C)n1c(SCC(=O)NC(=O)NCc2ccccc2)nc2ccccc2c1=O (configuration not stated) | 44* | 2 | -12 | 3
CC(C)NC(=O)N(C)C[C@@H]1OCCCC[C@@H](C)Oc2ccc(NC(=O)CCCN(C)C)cc2C(=O)N([C@@H](C)CO)C[C@H]1C | 0 | 14 | . | -1
CC(=O)c1cccc(NC(=O)CN(C)S(=O)(=O)c2ccccc2)c1 | 43* | 2 | 0 | 0
CC1CN(c2ccc([N+](=O)[O-])c(NCCOc3ccc(Cl)cc3)c2)CC(C)N1 (configuration not stated) | 0 | -6 | 37* | -8
CN1C(=O)c2cc(NC(=O)Cc3cccs3)ccc2OC[C@H]2O[C@H](CC(=O)NCC3CC3)CC[C@@H]21 | 0 | 1 | . | -1
O=C(/C=C/c1ccc(O)cc1)c1ccccc1 | 1.3* | -2 | -3 | 1
CO[C@@H]1CN(C)C(=O)c2ccc(NC(=O)c3ccc(F)cc3)cc2OC[C@H](C)N(C(=O)CC2CC2)C[C@H]1C | 0 | 117* | . | 3
CCCCN(C(=O)c1cc(S(=O)(=O)N2CCCCC2)ccc1Cl)c1c(N)n(CC(C)C)c(=O)[nH]c1=O | 0 | 4 | -9 | 10*
Cc1occc1-c1n[nH]c(=S)n1C | 43* | -1 | -3 | -1
O=C(Nc1ccc(N2CCCCC2)cc1)c1ccc([N+](=O)[O-])o1 | 0 | -3 | -9 | 0
COc1ccc(C(=O)N/N=C/c2c(CO)cnc(C)c2O)cc1 | 44* | -2 | -19 | 2
CCOc1cc(CNCCCN2CCOCC2)ccc1OCC(=O)NC(C)(C)C | 42 | 3 | -1 | -1
COc1ccc(CCNc2nc(=S)[nH]c3cc(OC)c(OC)cc23)cc1OC | 43* | -4 | 11 | 4
c1ccc(-c2noc(CC3CCCCC3)n2)cc1 | 43* | 14 | -7 | -2
COc1ccc(C(=O)N/C(=C\c2ccc(Cl)cc2)C(=O)NCCN2CCOCC2)cc1 | 0 | 3 | . | 0
Cn1c(Cn2c(=O)sc3ccccc32)nnc1SCC(=O)NCc1ccc2c(c1)OCO2 | 0 | -1 | 8 | -2
O=C(CCc1nnc(CCCCc2ccccc2)o1)NCCn1cccn1 | 43* | -3 | -1 | -3
CCCCN1C(=O)/C(=C/C=C2\Oc3ccccc3N2CC)SC1=S | 0 | 28 | -14 | 17*
CCS(=O)(=O)NCC[C@@H]1CC[C@@H](NC(=O)C2CCOCC2)[C@@H](CO)O1 | 0 | 13 | . | 1
CC1(c2ccc3ccccc3c2)CCC(=O)O1 (configuration not stated) | 0 | -1 | 0 | 8.7*
O=C(N/N=C/c1cc([N+](=O)[O-])ccc1Cl)c1cnccn1 | 43* | 0 | -1 | 3
C[C@@H]1CCCCO[C@@H](CN(C)C(=O)Nc2ccccc2)[C@H](C)CN([C@H](C)CO)C(=O)c2cc(NC(=O)C3CCCCC3)ccc2O1 | 0 | 9 | . | 3
O=C(Nc1ccccc1)c1nc[nH]c1C(=O)NCCCCNC(=O)c1[nH]cnc1C(=O)Nc1ccccc1 | 0 | -1 | 7 | 0
COc1ccc(C(=O)/C=C/c2ccc(O)cc2)cc1 | 2.7* | -4 | -7 | -1
Cc1ccccc1NC(=O)c1ccc(OCC(=O)Nc2ccccc2F)cc1 | 43* | 3 | 1 | -1
O=C(C[C@@H]1CC[C@@H](NC(=O)Cc2cccnc2)[C@@H](CO)O1)Nc1ccccc1 | . | 6 | . | -1
CCn1c(/C=C/c2ccccc2)nc2ccccc2c1=O | 44* | -3 | -12 | 1

Bioassay records from PubChem.
